Reference: PMC6558985 (Nature chemical biology, 2019)
Substitutions are numbered along the chain they refer to. Each block holds one compound with its values, some of them ahead of it.

Experiments:
Dm-spastin WT = target: T1, Dm-spastin WT (Drosophila melanogaster, UniProt Q8I0P1, DEL311-372); experiment: Steady-state ATPase activity, NADH-coupled assay, Dm-spastin wildtype; assay type: biochemical, D. melanogaster
T1 sequence (Q8I0P1 with tags, fused parts or gaps DEL311-372 limits assumed): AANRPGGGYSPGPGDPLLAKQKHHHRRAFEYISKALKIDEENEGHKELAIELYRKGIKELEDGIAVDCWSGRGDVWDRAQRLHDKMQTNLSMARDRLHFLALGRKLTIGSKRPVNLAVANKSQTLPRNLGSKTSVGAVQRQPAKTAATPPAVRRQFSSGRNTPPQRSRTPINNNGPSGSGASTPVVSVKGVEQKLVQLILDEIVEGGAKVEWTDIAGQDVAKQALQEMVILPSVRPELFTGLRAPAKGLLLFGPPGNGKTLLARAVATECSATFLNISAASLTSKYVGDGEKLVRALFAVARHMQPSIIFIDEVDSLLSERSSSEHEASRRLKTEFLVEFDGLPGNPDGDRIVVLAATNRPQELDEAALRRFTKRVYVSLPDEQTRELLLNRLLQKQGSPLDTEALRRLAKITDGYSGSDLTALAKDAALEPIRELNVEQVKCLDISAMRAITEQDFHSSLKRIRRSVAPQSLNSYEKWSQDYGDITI
Outline: (§1)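 Recombinant Dm-spastin, wildtype or point mutants, assayed by steady-state ATPase with NADH-coupled read-out at 0.5 mM MgATP over a test-compound concentration series. Data were fit to a sigmoidal dose-response equation to give IC50, average ± s.d., n = 3. Separately, rates across ATP concentrations were fit to a cooperative Michaelis-Menten equation for kcat and K1/2.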

Hs-FIGL1 = target: T2, Hs-FIGL1 (Homo sapiens, UniProt Q6PIW4); experiment: Steady-state ATPase activity, NADH-coupled assay, Hs-FIGL1; assay type: biochemical; conditions: 10 µM compound, 0.5 mM MgATP
T2 sequence (Q6PIW4 288-674): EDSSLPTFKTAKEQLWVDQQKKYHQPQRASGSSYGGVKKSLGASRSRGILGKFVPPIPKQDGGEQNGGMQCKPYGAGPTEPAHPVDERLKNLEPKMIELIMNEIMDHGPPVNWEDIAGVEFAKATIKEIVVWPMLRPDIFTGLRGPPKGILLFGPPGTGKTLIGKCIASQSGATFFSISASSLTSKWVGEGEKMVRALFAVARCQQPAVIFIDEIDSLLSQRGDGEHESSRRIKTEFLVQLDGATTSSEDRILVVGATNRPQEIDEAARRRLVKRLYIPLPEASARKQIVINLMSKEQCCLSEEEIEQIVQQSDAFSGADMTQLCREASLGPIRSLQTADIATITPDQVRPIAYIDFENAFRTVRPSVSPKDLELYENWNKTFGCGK
Outline: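 Recombinant AAA protein constructs assayed by steady-state ATPase with NADH-coupled read-out at 0.5 mM MgATP, with test compound at 2 µM or 10 µM. Activity is reported as percent of steady-state ATPase activity, average ± s.d., n = 3.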

[1] = test system: Dm-spastin, Hs-FIGL1, Hs-PCH2, Mm-VCP, Xl-katanin; experiment: Screen of selected kinase inhibitors against five AAA proteins; assay type: biochemical; conditions: 10 µM compound, 0.5 mM ATP
Outline: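 Five recombinant AAA proteins (Dm-spastin, Hs-FIGL1, Hs-PCH2, Mm-VCP, Xl-katanin) were screened for ATPase activity with each test compound at 10 µM and 0.5 mM MgATP. Activity is expressed as percent of the DMSO control, average of n = 2, binned in 10% steps.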

Dm-spastin Q488V = target: T3, Dm-spastin Q488V (Drosophila melanogaster, UniProt Q8I0P1, DEL311-372/Q488V); experiment: Steady-state ATPase activity, NADH-coupled assay, Dm-spastin Q488V; assay type: biochemical, D. melanogaster
T3 sequence (Q8I0P1 with tags, fused parts or gaps DEL311-372/Q488V limits assumed): T1 sequence (Q8I0P1 with tags, fused parts or gaps DEL311-372 limits assumed) with Q218V
Outline: as §1

Dm-spastin N527C = target: T4, Dm-spastin N527C (Drosophila melanogaster, UniProt Q8I0P1, DEL311-372/N527C); experiment: Steady-state ATPase activity, NADH-coupled assay, Dm-spastin N527C; assay type: biochemical, D. melanogaster
T4 sequence (Q8I0P1 with tags, fused parts or gaps DEL311-372/N527C limits assumed): T1 sequence (Q8I0P1 with tags, fused parts or gaps DEL311-372 limits assumed) with N257C
Outline: as §1

Dm-spastin N527T = target: T5, Dm-spastin N527T (Drosophila melanogaster, UniProt Q8I0P1, DEL311-372/N527T); experiment: Steady-state ATPase activity, NADH-coupled assay, Dm-spastin N527T; assay type: biochemical, D. melanogaster
T5 sequence (Q8I0P1 with tags, fused parts or gaps DEL311-372/N527T limits assumed): T1 sequence (Q8I0P1 with tags, fused parts or gaps DEL311-372 limits assumed) with N257T
Outline: as §1

Dm-spastin S689A = target: T6, Dm-spastin S689A (Drosophila melanogaster, UniProt Q8I0P1, DEL311-372/S689A); experiment: Steady-state ATPase activity, NADH-coupled assay, Dm-spastin S689A; assay type: biochemical, D. melanogaster
T6 sequence (Q8I0P1 with tags, fused parts or gaps DEL311-372/S689A limits assumed): T1 sequence (Q8I0P1 with tags, fused parts or gaps DEL311-372 limits assumed) with S419A
Outline: as §1

Dm-spastin T692A = target: T7, Dm-spastin T692A (Drosophila melanogaster, UniProt Q8I0P1, DEL311-372/T692A); experiment: Steady-state ATPase activity, NADH-coupled assay, Dm-spastin T692A; assay type: biochemical, D. melanogaster
T7 sequence (Q8I0P1 with tags, fused parts or gaps DEL311-372/T692A limits assumed): T1 sequence (Q8I0P1 with tags, fused parts or gaps DEL311-372 limits assumed) with T422A
Outline: as §1

Dm-spastin = target: T8, Dm-spastin (Drosophila melanogaster, UniProt Q8I0P1, DEL311-372); experiment: In vitro microtubule-severing assay; assay type: biochemical, D. melanogaster; conditions: 2 µM inhibitor, 0.5 mM MgATP, 15 nM Dm-spastin
T8 sequence (Q8I0P1 with tags, fused parts or gaps DEL311-372 limits assumed): T1 sequence (Q8I0P1 with tags, fused parts or gaps DEL311-372 limits assumed)

Hs-spastin = target: T9, Hs-spastin (Homo sapiens, UniProt Q9UBP0); experiment: Steady-state ATPase activity, NADH-coupled assay, Hs-spastin wildtype; assay type: biochemical
T9 sequence (Q9UBP0 229-616): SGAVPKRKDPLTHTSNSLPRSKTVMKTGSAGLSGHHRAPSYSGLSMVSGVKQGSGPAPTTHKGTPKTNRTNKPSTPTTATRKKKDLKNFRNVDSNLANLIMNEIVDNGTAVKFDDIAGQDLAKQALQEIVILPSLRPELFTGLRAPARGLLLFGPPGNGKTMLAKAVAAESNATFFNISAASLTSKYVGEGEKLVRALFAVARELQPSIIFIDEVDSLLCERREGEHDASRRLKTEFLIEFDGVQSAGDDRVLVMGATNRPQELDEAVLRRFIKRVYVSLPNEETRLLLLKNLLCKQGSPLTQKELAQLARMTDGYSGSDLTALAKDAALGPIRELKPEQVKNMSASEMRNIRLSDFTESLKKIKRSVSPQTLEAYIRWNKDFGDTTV
Outline: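 Recombinant human spastin purified from E. coli. Steady-state ATPase inhibition was measured over a test-compound concentration series at 1 mM ATP. IC50 reported as average ± s.d., n = 3.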

- inhibition of the ATPase activity of Dm-spastin (Dm-spastin WT; 10 µM compound, 0.5 mM MgATP): substantially inhibited
- potency of Dm-spastin inhibition (dose-dependent analysis) (Dm-spastin WT; 0.5 mM MgATP, IC50 not determined): micromolar range
- inhibition of Hs-FIGL1 ATPase activity (Hs-FIGL1): also inhibited Hs-FIGL1
- inhibition of ATPase activity of at least one of five AAA proteins [1]: > 50%
SMILES: N#CCc1ccc(Nc2nc(Nc3cc(C4CC4)[nH]n3)c3ccccc3n2)cc1 [compound 1, 2-(4-((4-((5-cyclopropyl-1H-pyrazol-3-yl)amino)quinazolin-2-yl)amino)phenyl)acetonitrile, reference compound]

- IC50 (Dm-spastin WT): 1000 ± 600 nM
- selectivity for Dm-spastin over four other AAA proteins (Dm-spastin WT; 2 µM (Fig. 2 legend; text says 10 µM), 0.5 mM MgATP): increased selectivity for Dm-spastin
- effect on kcat of Dm-spastin across a range of ATP concentrations (Dm-spastin WT; MgATP 0.027 to 3 mM): not substantial changes in kcat
- IC50 (Dm-spastin Q488V): ~12500 nM
- IC50 (Dm-spastin N527C): 2900 ± 500 nM
- reduction of potency by N527C mutation relative to Dm-spastin WT (Dm-spastin N527C; P-loop mutation): ~ 3 fold
- IC50 (Dm-spastin N527T): > 30000 nM
- IC50 (Dm-spastin S689A): 900 ± 200 nM
- change of potency by S689A mutation relative to Dm-spastin WT (Dm-spastin S689A; sensor-II mutation): no substantial difference
- IC50 (Dm-spastin T692A): 1500 ± 400 nM
- reduction of potency by T692A mutation relative to Dm-spastin WT (Dm-spastin T692A; sensor-II mutation): ~ 2 fold
SMILES: CN1CCN(c2nc(Nc3cc(-c4ccccc4)[nH]n3)c3ccccc3n2)CC1 [compound 4, 2-(4-methylpiperazin-1-yl)-N-(5-phenyl-1H-pyrazol-3-yl)quinazolin-4-amine]
- effect on K1/2 of Dm-spastin across a range of ATP concentrations (Dm-spastin WT; MgATP 0.027 to 3 mM): increases in K1/2 at higher compound concentrations

- IC50 (Dm-spastin WT): 106 ± 35 nM
- potency on Dm-spastin ATPase relative to compound 4 (more potent) (Dm-spastin WT; 0.5 mM MgATP): ~ 10 fold
- Dm-spastin dependent microtubule-severing (Dm-spastin): blocked
SMILES: C[C@@H]1CNCCN1c1nc(Nc2cc(C(C)(C)C)[nH]n2)c2ccccc2n1 [compound 5, (R)-N-(5-(tert-butyl)-1H-pyrazol-3-yl)-2-(2-methyl-piperazin-1-yl)quinazolin-4-amine]

- IC50 (Hs-spastin): 132 ± 55 nM
- improved potency on Hs-spastin with respect to compound 5 (Hs-spastin; 1 mM ATP): ~ 30 fold
SMILES: C[C@@H]1CNCCN1c1nc(Nc2cc(C(C)(C)C)[nH]n2)c2cc[nH]c2n1 [compound 6, (R)-N-(5-(tert-butyl)-1H-pyrazol-3-yl)-2-(2-methylpiperazin-1-yl)-7H-pyrrolo[2,3-d]pyrimidin-4-amine]
